According to PubChem BioAssay AID2830 (NMMLSC, 2010):
Active and inactive are the calls of the source.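 Rule for the calls: active = toxic dose over resistance-reversal dose ratio above 10, when the toxic dose is under 15 µM; inactive = the rest.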

Tested on: Igrov ABCG2 cells + mitoxantrone, trypan blue viability, 3 d
Assay: restoration of mitoxantrone killing in ABCG2 cells, SAR follow-up, orthogonal assay for ABC transporter inhibitor project, Igrov cells, one SAR set (AID 2830)
Conditions: for CC50: measured here: toxicity without chemotherapeutic (TD50)
How it was run: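 Assay system: Igrove cells with ABCG2. Incubation: 3-day compound exposure alongside mitoxantrone. Measured by: trypan blue counts by microscopy. Doses: test compound concentration range 1–100 µM.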

| SMILES | EC50 | CC50 [µM] |
| --- | --- | --- |
| Cc1cc(C)c(C#N)c(SCc2c(F)cccc2[N+](=O)[O-])n1 | 18.3 µM (inactive) | > 100 |
| CCN(CC)P(=O)(Nc1cccc(C(F)(F)F)c1)c1ccc(N(C)C)cc1NC(=O)c1ccco1 (stereo not given) | 2.31 µM (inactive) | 19.8 |
| COc1ccc(/C=N/NC(=O)c2cccnc2)cc1CN1CCN(c2ccc(F)cc2)CC1 | 8.71 µM (inactive) | 15.4 |
| COc1ccc(-c2nn(-c3ccccc3)cc2/C=C/C(=O)N2CCN(c3ccccn3)CC2)cc1 | 1.22 µM | > 100 |
| CCOC(=O)c1cccc(NC(=O)c2cnc3ccccc3n2)c1 | 17.5 µM (inactive) | 67.8 |
| O=[N+]([O-])c1ccccc1-c1nc(-c2ccc(Br)o2)no1 | 15.6 µM (inactive) | 23.2 |
| CC1=NN(c2ccc([N+](=O)[O-])cc2)C(=O)/C1=C/N(C)C | 54.4 µM (inactive) | 78.4 |
| COC(=O)c1ccc(C(C(=O)NC2CCCCC2)N(Cc2ccccc2)C(=O)Cc2cccs2)cc1 (stereo not given) | 8.93 µM | > 100 |
| CCOC(=O)c1c(NC(=O)CSc2ncccn2)sc2c1CCN(Cc1ccccc1)C2 | 0.117 µM (inactive) | 2.61 |
| CCCCN(C)C1=CC2=CC(=C(C#N)C#N)CCC2CC1 (stereo not given) | 5.77 µM | 67.8 |
| CCCCn1c(O)c(N=Nc2ccccn2)c2ccccc21 | 3.73 µM (inactive) | 7.62 |
| N#Cc1ccc(-c2ccc(OCC(=O)NCCc3ccccc3)cc2)cc1 | 4.73 µM | > 100 |
| CNc1nc2cc([N+](=O)[O-])c([N+](=O)[O-])cc2nc1NC | 5.77 µM (inactive) | 7.32 |
| Cc1nc2cc(-c3cccc(F)c3)nn2c(N2CCN(C(=O)c3ccco3)CC2)c1C | 0.419 µM | > 100 |
| O=[N+]([O-])c1ccc(Nc2nc(Cl)nc(NCCO)n2)cc1 | 55.5 µM (inactive) | > 100 |
